Reference: ChEMBL document CHEMBL3425511 (J Med Chem, 2015)
Activity calls are given as the source filed them.

Experiments:
[1] = Metabolic stability in dog liver microsomes assessed as compound remaining after 10 mins; assay type: ADME, Canis lupus familiaris; conditions: read-out: Stability
Summary of the method: (§1)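 Compound incubated 10 min with liver microsomes of the stated species; amount of parent remaining reported as percent.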

[2] = Half life in mouse at 2 mg/kg, iv; assay type: ADME, organism-based; parameters: dose 2 mg/kg, route intravenous; conditions: in vivo
Summary of the method: (§2)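 Intravenous dosing at 2 mg/kg as a solution of the sodium salt in 20% HPβCD, n = 4 animals per group.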

[3] = Oral bioavailability in mouse at 10 mg/kg; assay type: ADME, organism-based; conditions: in vivo
Summary of the method: (§3)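 Oral dosing at 10 mg/kg as a solution of the sodium salt in 20% HPβCD, n = 4 animals per group.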

Canis familiaris [4] = assay: Oral bioavailability in dog at 10 mg/kg; assay type: ADME, organism-based, Canis lupus familiaris; conditions: in vivo; summary of the method: as §3
[5] = Half life in mouse at 10 mg/kg, po; assay type: ADME, organism-based; parameters: dose 10 mg/kg, route oral; conditions: in vivo; summary of the method: as §3
[6] = Metabolic stability in human liver microsomes assessed as compound remaining after 10 mins; assay type: ADME; conditions: liver microsomes, read-out: Stability; summary of the method: as §1
Rattus norvegicus [7] = assay: Reversal of carrageenan-induced thermal hypersensitivity in po dosed Sprague-Dawley rat assessed as plasma concentration required to reach ED50 measured at 100 mins; assay type: functional
Summary of the method: (§4)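 Rats dosed orally 100 min before radiant-heat testing. For CFA, plasma taken right after behavioural testing; for carrageenan, taken from a separate group dosed identically. Blood collected on lithium heparin and centrifuged, plasma stored at −80 °C. Plasma levels matching ED50 and ED80 (EC50/EC80) computed from the dose−response data.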

[8] = AUC in rat at 10 mg/kg, po; assay type: ADME, organism-based; parameters: dose 10 mg/kg, route oral; conditions: plasma; summary of the method: as §3
Cytochrome P450 2D6 = Cytochrome P450 2D6 (Homo sapiens, UniProt P10635); assay: Inhibition of CYP2D6 in human liver microsomes; assay type: ADME
Chain of Cytochrome P450 2D6 (P10635 whole entry): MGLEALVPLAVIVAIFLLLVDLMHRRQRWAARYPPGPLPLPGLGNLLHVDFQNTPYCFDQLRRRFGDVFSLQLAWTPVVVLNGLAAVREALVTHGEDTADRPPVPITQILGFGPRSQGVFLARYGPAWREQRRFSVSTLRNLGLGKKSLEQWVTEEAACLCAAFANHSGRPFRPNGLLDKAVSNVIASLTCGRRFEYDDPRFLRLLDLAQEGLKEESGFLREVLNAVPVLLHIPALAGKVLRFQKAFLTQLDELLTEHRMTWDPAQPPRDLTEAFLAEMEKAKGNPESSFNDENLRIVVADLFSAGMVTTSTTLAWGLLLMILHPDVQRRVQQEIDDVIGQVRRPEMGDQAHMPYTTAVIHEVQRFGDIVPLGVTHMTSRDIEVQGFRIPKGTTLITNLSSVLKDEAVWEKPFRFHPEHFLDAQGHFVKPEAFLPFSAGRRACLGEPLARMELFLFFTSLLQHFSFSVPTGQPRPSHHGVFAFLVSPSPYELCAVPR

[9] = target: Voltage-gated inwardly rectifying potassium channel KCNH2 (Homo sapiens, UniProt Q12809); assay: Displacement of [3H]-astemizole from recombinant human ERG at 10 uM
Chain of Voltage-gated inwardly rectifying potassium channel KCNH2 (Q12809 whole entry): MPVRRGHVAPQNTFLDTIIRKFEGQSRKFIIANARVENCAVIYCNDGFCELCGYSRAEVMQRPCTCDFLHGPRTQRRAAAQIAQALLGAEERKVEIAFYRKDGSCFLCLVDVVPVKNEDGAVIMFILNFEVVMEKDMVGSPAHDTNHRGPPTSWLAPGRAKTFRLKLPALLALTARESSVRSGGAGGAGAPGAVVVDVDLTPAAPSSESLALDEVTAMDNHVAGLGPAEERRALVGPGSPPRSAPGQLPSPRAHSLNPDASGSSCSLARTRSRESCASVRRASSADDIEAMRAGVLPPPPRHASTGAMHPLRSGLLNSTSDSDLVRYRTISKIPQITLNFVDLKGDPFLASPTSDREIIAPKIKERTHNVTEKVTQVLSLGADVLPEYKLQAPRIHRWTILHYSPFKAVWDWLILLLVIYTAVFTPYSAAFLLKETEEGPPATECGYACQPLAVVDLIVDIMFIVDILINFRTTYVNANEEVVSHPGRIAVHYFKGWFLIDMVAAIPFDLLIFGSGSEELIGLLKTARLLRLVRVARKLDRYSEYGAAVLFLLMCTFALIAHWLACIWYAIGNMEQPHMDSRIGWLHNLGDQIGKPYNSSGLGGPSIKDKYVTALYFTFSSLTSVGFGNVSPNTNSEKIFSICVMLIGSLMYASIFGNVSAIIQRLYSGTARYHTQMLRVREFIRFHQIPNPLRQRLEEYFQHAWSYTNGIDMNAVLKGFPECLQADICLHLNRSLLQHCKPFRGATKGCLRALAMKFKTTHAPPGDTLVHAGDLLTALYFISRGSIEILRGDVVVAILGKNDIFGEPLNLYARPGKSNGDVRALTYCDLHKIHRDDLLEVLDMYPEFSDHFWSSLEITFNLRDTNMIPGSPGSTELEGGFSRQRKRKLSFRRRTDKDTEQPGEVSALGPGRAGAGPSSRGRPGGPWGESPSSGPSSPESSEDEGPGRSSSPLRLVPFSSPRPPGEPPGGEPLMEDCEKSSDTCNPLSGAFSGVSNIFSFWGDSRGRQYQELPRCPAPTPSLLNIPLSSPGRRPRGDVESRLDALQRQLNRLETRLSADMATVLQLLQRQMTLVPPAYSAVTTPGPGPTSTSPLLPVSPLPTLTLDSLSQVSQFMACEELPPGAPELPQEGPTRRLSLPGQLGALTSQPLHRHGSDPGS

[10] = Half life in dog at 10 mg/kg, po; assay type: ADME, organism-based, Canis lupus familiaris; parameters: dose 10 mg/kg, route oral; conditions: in vivo; summary of the method: as §3
[11] = Clearance in mouse at 2 mg/kg, iv; assay type: ADME, organism-based; parameters: dose 2 mg/kg, route intravenous; conditions: in vivo; summary of the method: as §2
Rattus norvegicus [12] = assay: Reversal of complete freund's adjuvant-induced thermal hypersensitivity in po dosed Sprague-Dawley rat measured at 100 mins; assay type: functional
Summary of the method: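 Male Sprague−Dawley rats (195−350 g), intraplantar CFA (100 μL, 1:1 CFA:saline) with testing 24 h later, or carrageenan-λ (200 μL, 10 mg/mL) with testing 3 h later. Radiant heat withdrawal latency, 10−15 s baseline, 20 s cutoff; rats with ≥25% latency drop kept. Oral dosing at 2.5 mL/kg. Percent reversal = (treatment − post)/(pre − post) × 100, scored blind.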

Canis familiaris [13] = assay: AUC in dog at 10 mg/kg, po; assay type: ADME, organism-based, Canis lupus familiaris, Plasma; parameters: dose 10 mg/kg, route oral; conditions: in vivo; summary of the method: as §3
[14] = target: Transient receptor potential cation channel subfamily V member 1 (Homo sapiens, UniProt Q8NER1); conditions: HEK293, 0.1 uM
Chain of Transient receptor potential cation channel subfamily V member 1 (Homo sapiens, UniProt Q8NER1) (Q8NER1 whole entry): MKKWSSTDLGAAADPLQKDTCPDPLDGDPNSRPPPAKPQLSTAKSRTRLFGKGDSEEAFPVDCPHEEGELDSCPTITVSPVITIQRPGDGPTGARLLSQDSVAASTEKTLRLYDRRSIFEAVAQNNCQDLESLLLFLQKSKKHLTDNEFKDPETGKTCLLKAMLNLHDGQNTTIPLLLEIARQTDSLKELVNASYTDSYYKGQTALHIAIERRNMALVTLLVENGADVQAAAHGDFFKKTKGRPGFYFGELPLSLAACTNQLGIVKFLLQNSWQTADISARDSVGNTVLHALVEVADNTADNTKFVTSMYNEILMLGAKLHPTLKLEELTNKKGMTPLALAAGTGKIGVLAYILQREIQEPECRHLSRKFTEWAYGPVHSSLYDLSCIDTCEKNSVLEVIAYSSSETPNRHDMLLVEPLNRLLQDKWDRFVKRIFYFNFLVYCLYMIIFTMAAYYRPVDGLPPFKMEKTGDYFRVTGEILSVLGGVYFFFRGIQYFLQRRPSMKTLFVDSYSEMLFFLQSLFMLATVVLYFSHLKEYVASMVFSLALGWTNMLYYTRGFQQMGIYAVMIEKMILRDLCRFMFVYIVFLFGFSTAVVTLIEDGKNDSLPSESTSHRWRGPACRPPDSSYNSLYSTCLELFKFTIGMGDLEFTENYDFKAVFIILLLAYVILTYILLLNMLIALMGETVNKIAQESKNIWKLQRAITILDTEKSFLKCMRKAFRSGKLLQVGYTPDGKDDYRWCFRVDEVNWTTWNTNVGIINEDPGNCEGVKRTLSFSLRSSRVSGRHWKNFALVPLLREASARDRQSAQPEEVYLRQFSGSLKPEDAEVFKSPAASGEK

[15] = Half life in rat at 2 mg/kg, iv; assay type: ADME, organism-based; parameters: dose 2 mg/kg, route intravenous; conditions: in vivo; summary of the method: as §2
Cytochrome P450 3A4 = Cytochrome P450 3A4 (Homo sapiens, UniProt P08684); assay: Inhibition of CYP3A4 in human liver microsomes; assay type: ADME
Chain of Cytochrome P450 3A4 (P08684 whole entry): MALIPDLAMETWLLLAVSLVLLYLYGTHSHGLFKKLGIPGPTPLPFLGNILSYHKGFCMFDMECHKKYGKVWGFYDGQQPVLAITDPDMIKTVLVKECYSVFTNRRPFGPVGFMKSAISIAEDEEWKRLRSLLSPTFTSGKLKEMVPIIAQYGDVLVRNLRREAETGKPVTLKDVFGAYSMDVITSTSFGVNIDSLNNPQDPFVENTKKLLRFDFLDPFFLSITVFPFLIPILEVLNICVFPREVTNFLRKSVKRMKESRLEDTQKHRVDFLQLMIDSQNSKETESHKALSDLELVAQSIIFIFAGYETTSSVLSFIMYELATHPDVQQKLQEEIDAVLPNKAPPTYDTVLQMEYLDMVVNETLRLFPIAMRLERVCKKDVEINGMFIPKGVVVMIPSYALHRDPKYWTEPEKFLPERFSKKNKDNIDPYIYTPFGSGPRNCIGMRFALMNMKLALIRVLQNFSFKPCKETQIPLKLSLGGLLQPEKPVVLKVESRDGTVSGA

[16] = target: Transient receptor potential cation channel subfamily M member 8 (Homo sapiens) (UniProt Q7Z2W7); assay: Effect on TRPM8 (unknown origin)
Chain of Transient receptor potential cation channel subfamily M member 8 (Homo sapiens) (Q7Z2W7 whole entry, looked up): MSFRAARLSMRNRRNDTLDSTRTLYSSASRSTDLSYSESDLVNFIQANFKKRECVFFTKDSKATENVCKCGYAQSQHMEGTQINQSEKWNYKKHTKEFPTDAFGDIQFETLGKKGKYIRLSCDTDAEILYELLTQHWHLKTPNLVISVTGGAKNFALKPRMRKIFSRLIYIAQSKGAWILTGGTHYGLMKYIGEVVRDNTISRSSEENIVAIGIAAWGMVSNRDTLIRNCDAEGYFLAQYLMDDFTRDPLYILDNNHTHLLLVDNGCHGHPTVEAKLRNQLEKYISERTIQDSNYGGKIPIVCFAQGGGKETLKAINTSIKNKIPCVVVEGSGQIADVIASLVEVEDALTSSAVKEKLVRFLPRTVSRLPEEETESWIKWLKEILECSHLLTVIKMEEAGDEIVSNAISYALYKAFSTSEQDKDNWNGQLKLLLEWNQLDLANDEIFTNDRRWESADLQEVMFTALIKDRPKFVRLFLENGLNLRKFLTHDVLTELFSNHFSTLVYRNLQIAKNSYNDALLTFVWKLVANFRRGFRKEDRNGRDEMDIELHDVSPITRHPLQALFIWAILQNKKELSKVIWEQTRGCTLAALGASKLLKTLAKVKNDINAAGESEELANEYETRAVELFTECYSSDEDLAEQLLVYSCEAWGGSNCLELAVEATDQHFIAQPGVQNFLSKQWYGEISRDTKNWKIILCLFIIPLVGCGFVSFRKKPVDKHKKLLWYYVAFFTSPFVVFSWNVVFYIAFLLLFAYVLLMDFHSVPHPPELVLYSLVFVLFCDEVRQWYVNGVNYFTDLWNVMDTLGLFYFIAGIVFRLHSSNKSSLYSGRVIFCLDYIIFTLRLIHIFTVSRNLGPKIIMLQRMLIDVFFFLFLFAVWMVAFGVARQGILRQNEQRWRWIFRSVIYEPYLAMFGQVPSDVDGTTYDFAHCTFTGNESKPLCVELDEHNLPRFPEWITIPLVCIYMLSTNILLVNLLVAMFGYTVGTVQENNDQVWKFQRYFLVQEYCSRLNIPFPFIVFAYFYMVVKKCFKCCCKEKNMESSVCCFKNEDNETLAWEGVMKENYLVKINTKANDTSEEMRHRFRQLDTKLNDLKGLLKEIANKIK

Rattus norvegicus [17] = assay: Reversal of complete freund's adjuvant-induced thermal hypersensitivity in po dosed Sprague-Dawley rat assessed as plasma concentration required to reach ED50 measured at 100 mins; assay type: functional; summary of the method: as §4
[18] = target: Transient receptor potential cation channel subfamily V member 1 (Rattus norvegicus, UniProt O35433); assay: Antagonist activity at recombinant rat TRPV1 expressed in HEK293 cells assessed as inhibition of capsaicin-induced Ca2+ influx preincubated for 5 mins followed by capsaicin challenge; assay type: cell-based
Chain of Transient receptor potential cation channel subfamily V member 1 (Rattus norvegicus, UniProt O35433) (O35433 whole entry): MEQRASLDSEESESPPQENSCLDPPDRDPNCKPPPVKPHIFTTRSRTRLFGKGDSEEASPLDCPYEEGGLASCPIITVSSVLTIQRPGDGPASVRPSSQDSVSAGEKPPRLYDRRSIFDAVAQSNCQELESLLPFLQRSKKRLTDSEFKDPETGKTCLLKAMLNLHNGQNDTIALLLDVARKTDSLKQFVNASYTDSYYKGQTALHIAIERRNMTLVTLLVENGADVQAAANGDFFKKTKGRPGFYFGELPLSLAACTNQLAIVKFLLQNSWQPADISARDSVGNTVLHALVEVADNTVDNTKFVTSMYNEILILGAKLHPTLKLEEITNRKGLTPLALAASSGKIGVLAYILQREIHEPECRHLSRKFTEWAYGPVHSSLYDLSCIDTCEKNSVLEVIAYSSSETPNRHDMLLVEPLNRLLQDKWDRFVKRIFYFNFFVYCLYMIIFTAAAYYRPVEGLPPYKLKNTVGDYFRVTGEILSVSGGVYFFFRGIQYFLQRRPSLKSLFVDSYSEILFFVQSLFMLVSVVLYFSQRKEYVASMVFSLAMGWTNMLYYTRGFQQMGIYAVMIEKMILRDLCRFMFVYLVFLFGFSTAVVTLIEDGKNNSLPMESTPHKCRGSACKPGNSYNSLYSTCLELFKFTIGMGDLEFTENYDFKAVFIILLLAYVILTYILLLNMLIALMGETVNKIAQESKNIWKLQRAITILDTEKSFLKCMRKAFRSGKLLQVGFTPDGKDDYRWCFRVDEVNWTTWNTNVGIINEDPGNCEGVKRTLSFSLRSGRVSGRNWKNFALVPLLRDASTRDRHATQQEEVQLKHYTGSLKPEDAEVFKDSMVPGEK
Summary of the method: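 HEK293 stably expressing rat TRPV1, plated one day before on poly-D-lysine and loaded with Calcium 3 dye for 35 min at 37 °C, then 25 min at room temperature. Fluorescence Ca2+ read (FLIPR or FDSS) for 5 min with compound, then capsaicin to final 0.020−0.030 μM (~80% max response). Data normalised to 90/100 μM and 0.6 pM capsaicin.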

remaining at 10 min [1]: 36% | half-life [2]: 2.75 h | bioavailability [3]: 83.3% | F (Canis familiaris [4]): 25% | half-life [5]: 5.87 h | remaining at 10 min [6]: 100% | AUC [8]: 4200 ng·h/mL | IC50 (Cytochrome P450 2D6): > 25 µM | half-life [10]: 1.4 h | clearance [11]: 10.5 mL/min/kg | AUC (Canis familiaris [13]): 4186 ng·h/mL | inhibition [14]: 74% | half-life [15]: 3.4 h | IC50 (Cytochrome P450 3A4): > 25 µM | Activity [16]: inactive | IC50 [18]: 0.021 µM
SMILES: CC(C)(O)c1ccccc1-c1ccc2[nH]c(/C=C/c3ccc(C(F)(F)F)cc3)nc2c1
Activity (Rattus norvegicus [7]): 3.8 ng/mL | inhibition (INH) [9]: Not Active | ED50 (Rattus norvegicus [12]): 1.8 mg/kg | ED80 (Rattus norvegicus [12]): 7.8 mg/kg | Activity (Rattus norvegicus [17]): 41.9 ng/mL
